ChEMBL document CHEMBL5247630, “Rational design of the zonulin inhibitor AT1001 derivatives as potential anti SARS-CoV-2” (Eur J Med Chem, 2022)
Non-standard residues stand in square brackets, D forms with d. Residues, ends and D or L forms follow the SMILES beside them. *: point of attachment. Tic = O=C(O)[C@@H]1Cc2ccccc2CN1; Octanoyl = CCCCCCCC(=O)*; Boc = CC(C)(C)OC(=O)*

Key:
[1] = tested on: SARS-CoV-2; test: Antiviral activity against SARS-CoV-2 RG2674 infected in African green monkey Vero cells assessed as reduction in virus-induced cytopathic effect incubated for 5 days by microscopic analysis; assay type: functional, organism-based; conditions: Severe acute respiratory syndrome coronavirus 2, RG2674, Vero, 120 h
[2] = tested on: SARS-CoV-2; test: Antiviral activity against SARS-CoV-2 NVDBB-2220 infected in African green monkey Vero cells assessed as reduction in virus-induced cytopathic effect incubated for 5 days by microscopic analysis; assay type: functional, organism-based; conditions: Severe acute respiratory syndrome coronavirus 2, NVDBB-2220, Vero, 120 h
[3] = tested on: SARS-CoV-2; test: Antiviral activity against SARS-CoV-2 UC-1074 infected in African green monkey Vero cells assessed as reduction in virus-induced cytopathic effect incubated for 5 days by microscopic analysis; assay type: functional, organism-based; conditions: Severe acute respiratory syndrome coronavirus 2, UC-1074, Vero, 120 h
[4] = Cytotoxicity against African green monkey Vero cells assessed as change in cell morphology by microscopic analysis; assay type: toxicity, cell-based; conditions: chlorocebus sabaeus
In short: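 Vero CCL81 cells were run in parallel with the antiviral assay in DMEM 2% FCS for 5 days at 37 °C. The value is the minimum concentration causing a microscopically detectable change in cell morphology.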

[5] = tested on: Vero; test: Cytotoxicity against African green monkey Vero cells assessed as reduction in cell growth by Coulter counter analysis; assay type: toxicity, cell-based; conditions: chlorocebus sabaeus
In short: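 Mock-infected Vero CCL81 cultures were treated with the compound dilution series in DMEM 2% FCS for 5 days at 37 °C.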

[6] = target: T1, Replicase polyprotein 1ab (Severe acute respiratory syndrome coronavirus 2, UniProt P0DTD1); test: Inhibition of C-terminal His6-tagged recombinant SARS-CoV-2 MPro transfected in Escherichia coli BL21 (DE3) using Dabcyl-KTSAVLQSGFRKM-E(Edans)-NH2 as substrate preincubated for 15 mins followed by substrate addition measured after 30 mins by FRET assay
In short: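 Recombinant Mpro (20 nM final) was preincubated 15 min at room temperature with compound.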

[7] = target: T1, Replicase polyprotein 1ab; test: Binding affinity to C-terminal His6-tagged recombinant SARS-CoV-2 MPro transfected in Escherichia coli BL21 (DE3) assessed as dissociation constant by Cheng-Prusoff equation analysis
[8] = tested on: Human alphaherpesvirus 3; test: Antiviral activity against thymidine kinase positive VZV OKA infected in HELF cells assessed as reduction in viral replication; assay type: functional, organism-based; conditions: Human alphaherpesvirus 3, OKA
[9] = tested on: Human betaherpesvirus 5; test: Antiviral activity against HCMV Davis infected in HELF cells assessed as reduction in viral replication; assay type: functional, organism-based; conditions: Human betaherpesvirus 5, Davis
[10] = target: Replicase polyprotein 1ab (Severe acute respiratory syndrome coronavirus 2) (UniProt P0DTD1); test: Binding affinity to C-terminal His6-tagged recombinant SARS-CoV-2 MPro expressed in Escherichia coli BL21 (DE3) assessed as change in entropy by ITC assay
In short: (§1)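 E. coli BL21(DE3) Mpro, made untagged by 3C cleavage and SEC, was dialysed into 25 mM Tris-HCl pH 7.6, 20 mM NaCl, 1 mM TCEP. 20–25 µM protein in the cell was titrated with 160–250 µM compound at 28 °C, 0.5% DMSO on both sides, 2.5 µL injections every 180 s. One-site fit with stoichiometry fixed at 1 gave ΔH, ΔS and KD.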

[11] = Cmax in C57BL6 mouse at 25 mg/kg, po; assay type: ADME, organism-based; design: dose 25 mg/kg, route po; conditions: in vivo
In short: (§2)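 Male C57BL6 mice, 6–8 weeks, 3 per group, single intranasal dose (0.5 mg/kg at 1.0 mg/mL; 1.25 mg/kg at 2.5 mg/mL) or oral dose (10 mg/kg at 1.0 mg/mL; 25 mg/kg at 2.5 mg/mL). Blood collected at 0.25, 1, 2, 4, 8 and 24 h. Cmax, Tmax and AUCt/dose were taken from plasma concentrations, given with SD.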

[12] = AUCt/dose in C57BL6 mouse at 25 mg/kg, po; assay type: ADME, organism-based; conditions: in vivo; in short: as §2
[13] = AUCt/dose in C57BL6 mouse at 0.5 mg/kg, INH measured for 0.25 to 24 hrs; assay type: ADME, organism-based; conditions: in vivo, inhaled_or_intranasal, time 0.25-24 hrs; in short: as §2
[14] = tested on: Human alphaherpesvirus 3; test: Antiviral activity against thymidine kinase deficient VZV 07-1 infected in HELF cells assessed as reduction in viral replication; assay type: functional, organism-based; conditions: Human alphaherpesvirus 3, 07-1, HELF
[15] = target: Replicase polyprotein 1ab (Severe acute respiratory syndrome coronavirus 2) (UniProt P0DTD1); test: Binding affinity to C-terminal His6-tagged recombinant SARS-CoV-2 MPro expressed in Escherichia coli BL21 (DE3) assessed as change in enthalpy by ITC assay; in short: as §1
[16] = tested on: Human betaherpesvirus 5; test: Antiviral activity against HCMV AD-169 infected in HELF cells assessed as reduction in viral replication; assay type: functional, organism-based; conditions: Human betaherpesvirus 5, AD-169, HELF
[17] = Cmax in C57BL6 mouse at 1.25 mg/kg, INH; assay type: ADME, organism-based; design: dose 1.25 mg/kg, route inh; conditions: in vivo, inhaled_or_intranasal; in short: as §2
[18] = target: T1, Replicase polyprotein 1ab; test: Binding affinity to C-terminal His6-tagged recombinant SARS-CoV-2 MPro expressed in Escherichia coli BL21 (DE3) assessed as dissociation constant by ITC assay; in short: as §1
[19] = AUCt/dose in C57BL6 mouse at 1.25 mg/kg, INH; assay type: ADME, organism-based; conditions: in vivo, inhaled_or_intranasal; in short: as §2
[20] = Cytotoxicity against HELF cells assessed as change in cell morphology; assay type: toxicity, cell-based; conditions: human
[21] = Tmax in C57BL6 mouse at 10 mg/kg, po; assay type: ADME, organism-based; conditions: in vivo; in short: as §2
[22] = target: Replicase polyprotein 1ab (Severe acute respiratory syndrome coronavirus 2) (UniProt P0DTD1); test: Binding affinity to C-terminal His6-tagged recombinant SARS-CoV-2 MPro expressed in Escherichia coli BL21 (DE3) assessed as change in gibbs free energy by ITC assay
[23] = Selectivity index, ratio of EC50 for antiviral activity against SARS-CoV-2 RG2674 infected in African green monkey Vero cells to EC50 for antiviral activity against SARS-CoV-2 UC-1074 infected in African green monkey Vero cells; assay type: toxicity
[24] = AUCt/dose in C57BL6 mouse at 10 mg/kg, po; assay type: ADME, organism-based; conditions: in vivo; in short: as §2
[25] = Tmax in C57BL6 mouse at 0.5 mg/kg, INH; assay type: ADME, organism-based; conditions: in vivo, inhaled_or_intranasal; in short: as §2
[26] = Tmax in C57BL6 mouse at 1.25 mg/kg, INH; assay type: ADME, organism-based; conditions: in vivo, inhaled_or_intranasal; in short: as §2
[27] = Selectivity index, ratio of EC50 for antiviral activity against SARS-CoV-2 RG2674 infected in African green monkey Vero cells to EC50 for antiviral activity against SARS-CoV-2 NVDBB-2220 infected in African green monkey Vero cells; assay type: toxicity
[28] = Cmax in C57BL6 mouse at 10 mg/kg, po; assay type: ADME, organism-based; design: dose 10 mg/kg, route po; conditions: in vivo; in short: as §2
[29] = Tmax in C57BL6 mouse at 25 mg/kg, po; assay type: ADME, organism-based; conditions: in vivo; in short: as §2
[30] = Cmax in C57BL6 mouse at 0.5 mg/kg, INH measured for 0.25 to 24 hrs; assay type: ADME, organism-based; design: time lower 0.25 hrs, dose 0.5 mg/kg, time upper 24 hrs, route inh; conditions: in vivo, inhaled_or_intranasal; in short: as §2

Compound | EC50 [1] [µM] | EC50 [2] [µM] | EC50 [3] [µM] | MCC [4] [µM] | CC50 [5] [µM] | IC50 [6] [µM] | Kd [7] [µM] | EC50 [8] [µM] | EC50 [14] [µM] | MCC [20] [µM] | other results
CCC(CC)COC(=O)[C@H](C)N[P@](=O)(OC[C@H]1O[C@@](C#N)(c2ccc3c(N)ncnn23)[C@H](O)[C@@H]1O)Oc1ccccc1 | 1.3 | 0.2 | 0.89 | 80 | 70.6 |  |  |  |  |  | 
O=C[C@H](Cc1c[nH]cn1)NC(=O)[C@H](Cc1c[nH]cn1)NC(=O)[C@@H]1Cc2ccccc2CN1 (H-[Tic]-His-His-aldehyde) |  |  |  |  |  | 37.8 | 18.9 |  |  |  | 
Ac-GGVLVQPG-NH2 |  |  | 17.6 |  |  |  |  |  |  |  | 
CCCCCCCC(=O)NCC(=O)N[C@@H](Cc1ccccc1)C(=O)N[C@H](C=O)Cc1c[nH]cn1 (Octanoyl-Gly-Phe-His-aldehyde) | 39.9 | 5.2 | 5 | ≥ 100 | > 100 | 2.37 | 1.19 | > 100 | > 100 | > 100 | EC50 [9]: > 100 µM; -TdeltaS [10]: 31.8 kJ/mol; Cmax [11]: 33.7 ng/mL; AUCt/dose [12]: 2 kg·ng·h/mL/mg; AUCt/dose [13]: 188.05 kg·ng·h/mL/mg; deltaH [15]: -68.5 kJ/mol; EC50 [16]: > 20 µM; Cmax [17]: 325.95 ng/mL; Kd [18]: 425 nM; AUCt/dose [19]: 150.62 kg·ng·h/mL/mg; Tmax [21]: 45 min; deltaG [22]: -36.8 kJ/mol; Ratio EC50 [23]: 8; AUCt/dose [24]: 3.07 kg·ng·h/mL/mg; Tmax [25]: 15 min; Tmax [26]: 15 min; Ratio EC50 [27]: 8; Cmax [28]: 22.72 ng/mg; Tmax [29]: 30 min; Cmax [30]: 177.97 ng/mL
CC(C)(C)OC(=O)NCC(=O)N[C@@H](Cc1ccccc1)C(=O)N[C@H](C=O)Cc1c[nH]cn1 (Boc-Gly-Phe-His-aldehyde) | 84.9 | 43.3 | 50.2 | ≥ 100 | > 100 | 6.49 | 3.26 | > 100 | > 100 | > 100 | EC50 [9]: > 100 µM; -TdeltaS [10]: 24.2 kJ/mol; deltaH [15]: -60.8 kJ/mol; EC50 [16]: > 20 µM; Kd [18]: 442 nM; deltaG [22]: -36.7 kJ/mol
O=c1[nH]c(=O)n([C@H]2C[C@H](O)[C@@H](CO)O2)cc1/C=C/Br [BRIVUDINE] |  |  |  |  |  |  |  | 0.17 | 4.53 | > 300 | 
CC(C)C[C@@H](C=O)NC(=O)[C@H](Cc1ccccc1)NC(=O)[C@@H]1Cc2ccccc2CN1 (H-[Tic]-Phe-Leu-aldehyde) |  |  |  |  |  | > 425 | > 213 |  |  |  | 
